Test results from ChEMBL document CHEMBL1122273, “5-sulfamoylorthanilic acids, a sulfonamide series with salidiuretic activity” (J Med Chem, 1983).
The source made the active and inactive calls. The rule behind the calls is not given here.

Experiments:
[1] = system: Canis familiaris; assay: Saluretic activity in the dog measured as concentration of Na+ in urinary excretion (2 animals/dose) at (dose 1.56 mg/Kg, perorally); format: functional, Canis lupus familiaris, Urine
How it was run: (§1)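 Male beagles trained to rest on a table and to accept stomach tube and catheter. Food withdrawn 24 h before, tap water ad libitum. Bladder emptied by catheter, then 20 mL/kg tap water by stomach tube. Catheterized hourly up to 8 h with 4 mL/kg water orally each time; first 2 h urine served as control. Oral dosing after second catheterization. Pooled 1–6 h urine; Na⁺/K⁺ by flame photometry, Cl⁻ argentometrically.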

[2] = system: Canis familiaris; assay: Diuretic activity in the dog (2 animals/dose) at (dose 1.56 mg/Kg), when administered perorally; format: functional, Canis lupus familiaris, Urine
How it was run: (§2)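 Trained male beagles, fasted 24 h with tap water ad libitum. Bladder emptied by catheter, then 20 mL/kg tap water by stomach tube, with 4 mL/kg water at each hourly catheterization up to 8 h. The first 2 h of urine served as control. Oral dosing came after the second catheterization, and 1–6 h urine was pooled. Na⁺ and K⁺ were measured by flame photometry, Cl⁻ argentometrically, in mequiv/kg.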

[3] = system: Canis familiaris; assay: Saluretic activity in the dog measured as concentration of K+ in urinary excretion (2 animals/dose) at (dose 1.56 mg/Kg, perorally); format: functional, Canis lupus familiaris, Urine
How it was run: (§3)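 Male beagles trained to the procedures, food withdrawn 24 h before, tap water ad libitum. Bladder emptied by catheter, then 20 mL/kg tap water by stomach tube, plus 4 mL/kg orally at each hourly catheterization up to 8 h. The first 2 h of urine served as control. Compound given orally after the second catheterization. Urine from 1–6 h post-dose pooled; Na⁺ and K⁺ by flame photometry, Cl⁻ argentometrically, in mequiv/kg.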

[4] = system: Canis familiaris; assay: Saluretic activity on the basis of the 1.56 mg/Kg perorally dog assay; Compound is found to be highly active.; format: functional, organism-based; conditions: Canis lupus familiaris; how it was run: as §1
[5] = system: Canis familiaris; assay: Saluretic activity in the dog measured as concentration of Cl- in urinary excretion (2 animals/dose) at (dose 1.56 mg/Kg, perorally); format: functional, Canis lupus familiaris, Urine; how it was run: as §3
[6] = species: Rattus norvegicus; assay: Diuretic activity in the rats, determined by a modified Lipschitz test; format: functional, Urine
How it was run: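 Modified Lipschitz test: rats deprived of water 24 h, grouped in threes of similar weight in diuresis funnels. Oral dose of 50 mg/kg, suspended in 2% starch solution, by stomach tube.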

[7] = species: Rattus norvegicus; assay: Saluretic activity in the rat measured as concentration of chloride in urine; format: functional
How it was run: (§4)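 Rats deprived of food 24 h, water ad libitum, dosed 50 mg/kg by stomach tube as suspension in 2% starch, no extra water load. Groups of three in diuresis funnels; urine over first 5 h collected. Na⁺ and K⁺ by flame photometry, Cl⁻ argentometrically; expressed as mequiv/kg.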

[8] = species: Rattus norvegicus; assay: Saluretic activity in the rat measured as concentration of K+ in urine; format: functional; how it was run: as §4
[9] = system: Rattus norvegicus; assay: Saluretic activity on the basis of the 50 mg/kg perorally rat assay; Compound is found to be moderately active; format: functional, organism-based; set-up: dose 50 mg/kg; how it was run: as §4
[10] = It is the ratio, measured as saluretic activity in the dog as concentration of Cl- in urinary excretion (dose 1.56 mg/Kg, perorally) to that of (Na+)+(K+); format: functional, Urine; how it was run: as §2
[11] = It is the ratio, measured as saluretic activity in the dog as concentration of Na+ in urinary excretion (dose 1.56 mg/Kg, perorally) to that of K; format: functional, Urine; how it was run: as §2
[12] = species: Rattus norvegicus; assay: Saluretic activity in the rat measured as concentration of Na+ in urine; format: functional; how it was run: as §4
[13] = system: Canis familiaris; assay: Saluretic activity in the dog measured as concentration of Na+ in urinary excretion (2 animals/dose) at (dose 1.56 mg/Kg, po); format: functional, Canis lupus familiaris, Urine; how it was run: as §1
[14] = system: Canis familiaris; assay: Saluretic activity in the dog measured as concentration of K+ in urinary excretion (2 animals/dose) at (dose 1.56 mg/Kg, po); format: functional, Canis lupus familiaris, Urine; how it was run: as §1
[15] = system: Canis familiaris; assay: Saluretic activity in the dog measured as concentration of Cl - in urinary excretion (2 animals/dose) at (dose mg/Kg, po); format: functional, Canis lupus familiaris, Urine; how it was run: as §3
[16] = It is the ratio, measured as saluretic activity in the dog as concentration of Na+ in urinary excretion (dose 1.56 mg/Kg, po) to that of K; format: functional, Urine; how it was run: as §2
[17] = It is the ratio, measured as saluretic activity in the dog as concentration of Cl- in urinary excretion (dose 1.56 mg/Kg, po) to that of (Na+)+(K+); format: functional, Urine; how it was run: as §2

NCc1cccs1.NS(=O)(=O)c1cc(S(=O)(=O)O)c(NCc2cccs2)cc1Cl
Saluretic activity [1]: 2.33 m equiv 6hr-1 kg-1
Diuretic activity [2]: 44.5 ml kg-1 6hr-1
Saluretic activity [3]: 0.55 m equiv 6hr-1 kg-1
Saldiuretic activity [4]: Active
Saldiuretic activity [5]: 2.76 m equiv 6hr-1 kg-1
Diuretic activity [6]: 1 mL/kg
Saluretic activity [7]: 3.3 m equiv 5hr-1 kg-1
Saluretic activity [8]: 1.7 m equiv 5hr-1 kg-1
Saldiuretic activity [9]: Weak activity
Ratio [10]: 0.95
Ratio [11]: 4.2
Saluretic activity [12]: 2.7 m equiv 5hr-1 kg-1

NS(=O)(=O)c1cc(S(=O)(=O)[O-])c(NCc2ccco2)cc1[S+]([O-])c1ccccc1.[K+] (configuration not stated)
Saluretic activity [13]: 0.59 m equiv 6hr-1 kg-1
Diuretic activity [2]: 48.4 ml kg-1 6hr-1
Saldiuretic activity [14]: 0.33 m equiv 6hr-1 kg-1
Saldiuretic activity [15]: 1.27 m equiv 6hr-1 kg-1
Diuretic activity [6]: 0.8 mL/kg
Saluretic activity [7]: 1.7 m equiv 5hr-1 kg-1
Saluretic activity [8]: 1.5 m equiv 5hr-1 kg-1
Ratio [16]: 1.8
Ratio [17]: 1.3
Saluretic activity [12]: 0.8 m equiv 5hr-1 kg-1
